# Calls of active or inactive are those of the source. The calls are words filed in the database; no cut-off is given here.
# Tests used:
# [1] = test system: A549; assay: (§1) Photodynamic antitumor activity against human A549 cells xenografted in BALB/c nude mouse assessed as vascular rupture at 0.3 mg/kg, iv incubated for 24 hrs followed by laser light irradiation at 120 J/cm2 measured 24 hrs post light irradiation by H and E staining based histopathological analysis; assay type: functional, organism-based
# Summary of the method: (§2)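 Tumors from PDT-treated A549 xenograft mice (0.3 mg/kg i.v., 650 nm laser 120 J/cm2 at 24 h) excised, fixed in 4% formaldehyde in PBS, paraffin-embedded, sectioned, H&E stained.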
# [2] = Induction of ROS generation in DMF solution assessed as ROS quantum yield at 2 uM followed by irradiation measured every 10 secs by spectrophotometric analysis; assay type: functional
# [3] = test system: A549; assay: Induction of apoptosis in human A549 cells assessed as viable cells in presence of 1J/cm2 light irradiation measured after 4 hrs by annexin V-FITC and propidium iodide staining based flow cytometric analysis (reference value: 99.88%); assay type: functional
# Summary of the method: (§3)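 After PDT at 1 J/cm2, A549 cells collected 4 h later, stained with annexin V-FITC and propidium iodide per kit instructions; flow cytometry with at least 10,000 events per sample.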
# [4] = Drug localization in mitochondria of human A549 cells at 1 uM after 4 hrs by mito-tracker green based fluorescence microscopic method; assay type: ADME; conditions: a549, 4 h
# Summary of the method: (§4)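 A549 cells on coverslips at 1×10^4 cells/mL exposed to […] (so in the source) photosensitizer in complete medium for 4 h, washed, fixed in 4% paraformaldehyde 20 min, then probed 30 min at 37 °C with Mito-Tracker Green, Lyso-Tracker Blue or ER-Tracker Green; fluorescence microscopy, three repeats, minimal ambient light.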
# [5] = Drug uptake in human A549 cells incubated upto 24 hrs by fluorescence spectrophotometer analysis; assay type: ADME, cell-based; conditions: a549, 24 h
# Summary of the method: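 A549 cells (F-12K, 10% FBS, 37 °C, 5% CO2) grown in 24 wells and exposed to photosensitizer for 0.5, 1, 2, 4, 8, 12 or 24 h; cells harvested by digestion, fluorescence read on a spectrophotometer.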
# [6] = Induction of singlet oxygen generation in DMF solution assessed as singlet oxygen quantum yield by measuring reduction in TEMP irradiated with 650 nanometer laser light in every 20 secs by ESR assay; assay type: functional
# Summary of the method: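 ESR at room temperature: 9.65 GHz microwave frequency, 15 mW power, 3400–3500 G scan field, 0.8 G modulation amplitude, 15.5 s scan time, 32 scans.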
# [7] = test system: A549; assay: as §1, with “necrosis leukocyte infiltration” for “vascular rupture”; assay type: functional, organism-based; summary of the method: as §2
# [8] = test system: A549; assay: Cytotoxicity against human A549 cells assessed as apoptotic lesions in absence of light by fluorescence microscopic method; assay type: cell-based
# [9] = Drug uptake in BALB/c nude mouse xenografted with A549 cells assessed as drug level in heart at 0.3 mg/kg, iv measured at 12 hrs by fluorescence assay; assay type: ADME, organism-based; conditions: in vivo
# Summary of the method: (§5)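 A549 tumor-bearing mice dosed via tail vein (1 mg/kg in methods; 0.3 mg/kg in text) at tumors ~150–170 mm3, n = 3; whole-body imaging 0–24 h; at 6 and 12 h mice killed, heart, liver, spleen, lung, kidney, brain, tumor imaged ex vivo, excitation 420 nm, emission 650 nm.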
# [10] = Drug localization in lysosome of human A549 cells at 1 uM after 4 hrs by lyso-tracker blue based fluorescence microscopic method; assay type: ADME, subcellular; conditions: a549, 4 h; summary of the method: as §4
# [11] = Drug uptake in BALB/c nude mouse xenografted with A549 cells assessed as drug level in liver at 0.3 mg/kg, iv measured upto 12 hrs by fluorescence assay; assay type: ADME, organism-based; conditions: in vivo; summary of the method: as §5
# [12] = Induction of apoptosis in human A549 cells assessed as viable cells incubated for 4 hrs under dark condition by annexin V-FITC and propidium iodide staining based flow cytometric analysis (reference value: 99.88%); assay type: cell-based; conditions: read-out: Activity
# [13] = Drug localization in endoplasmic reticulum of human A549 cells at 1 uM after 4 hrs by DiOC6(3) ER-tracker green based fluorescence microscopic method; assay type: ADME, subcellular; conditions: a549, 4 h; summary of the method: as §4
# [14] = Drug uptake in BALB/c nude mouse xenografted with A549 cells assessed as drug level in lung at 0.3 mg/kg, iv measured at 12 hrs by fluorescence assay; assay type: ADME, organism-based; conditions: in vivo; summary of the method: as §5
# [15] = test system: A549; assay: Induction of apoptosis in human A549 cells assessed as late apoptotic cell in presence of 1J/cm2 light irradiation measured after 4 hrs by annexin V-FITC and propidium iodide staining based flow cytometric analysis (reference value: 0.05%); assay type: functional; summary of the method: as §3
# [16] = test system: A549; assay: Induction of apoptosis in human A549 cells assessed as necrosis incubated for 4 hrs under dark condition by annexin V-FITC and propidium iodide staining based flow cytometric analysis (reference value: 0.00%); assay type: cell-based; conditions: a549, 4 h
# [17] = test system: A549; assay: Phototoxicity in human A549 cells assessed as reduction in cell viability in presence of irradiation with laser light at 1 J/cm2 by fluorescence microscopic method relative to control; assay type: functional
# Summary of the method: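 A549 cells were grown in F-12K with 10% FBS at 37 °C in 5% CO2. Cells were treated with photosensitizer and exposed to 650 nm laser at 0 or 1 J/cm2, with a laser-alone group. Viable cells were then stained with calcein (green) and nuclei with DAPI (blue), and imaged by fluorescence microscopy.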
# [18] = test system: A549; assay: Induction of apoptosis in human A549 cells assessed as late apoptotic cell incubated for 4 hrs under dark condition by annexin V-FITC and propidium iodide staining based flow cytometric analysis (reference value: 0.05%); conditions: a549, 4 h
# [19] = test system: Mus musculus; assay: Phototoxicity in ICR mouse assessed as ear weight at 0.45 mg/kg, iv followed by 10 mW/cm2 light irradiation for 10 mins at 3 days after drug challenge measured after 1 day of light irradiation (reference value: 12.8 +/- 1.5 mg); assay type: organism-based; conditions: in vivo
# [20] = test system: Cavia porcellus; assay: Phototoxicity in guinea pig assessed as change in back skin weight 4.5 mg/kg, iv followed by 10 mW/cm2 light irradiation for 10 mins measured after 1day of light irradiation (reference value: 72.4 +/- 3.1 mg); assay type: organism-based; conditions: in vivo, 24 h
# [21] = test system: Cavia porcellus; assay: Phototoxicity in guinea pig assessed as change in right ear weight 4.5 mg/kg, iv followed by 10 mW/cm2 light irradiation for 10 mins measured after 1 day of light irradiation (reference value: 40.4 +/- 2.4 mg); assay type: organism-based; conditions: in vivo
# [22] = Emission property of a compound in DMSO assessed as red shift at 5 uM on excitation with light at 410 to 415 nm by 3D fluorescence spectra analysis; assay type: physicochemical
# Summary of the method: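 Stock 1 mM in DMSO, measured at […] (so in the source); excitation scanned 350–640 nm, emission 600–750 nm, 1 nm steps, room temperature, quartz cuvettes; 3D fluorescence matrix spectra recorded.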
# [23] = test system: A549; assay: Induction of apoptosis in human A549 cells assessed as caspase-3 activity using Ac-DEVD-pNA as substrate in presence of laser light irradiation measured upto 12 hrs; assay type: functional, cell-based
# [24] = test system: Mus musculus; assay: Phototoxicity in ICR mouse assessed as ear weight at 0.45 mg/kg, iv followed by 10 mW/cm2 light irradiation for 10 mins at 5 days after drug challenge measured after 1 day of light irradiation (reference value: 12.9 +/- 1.4 mg); assay type: organism-based; conditions: in vivo
Drug uptake [4],Drug uptake [5],Drug uptake [9],Drug uptake [10],Drug uptake [11],Drug uptake [13],Drug uptake [14],Structure (SMILES),Activity [1],Ratio [2],Activity [3] [%],Activity [6],Activity [7],Activity [8],viability at 4 h [12] [%],Activity [15] [%],Activity [16] [%],Activity [17] [%],Activity [18] [%],Activity [19] [mg],Activity [20] [mg],other results
Active,Active,Not Active,Active,Active,Active,Not Active,CCC1=C(C)c2cc3[nH]c(cc4nc(c5c6[nH]c(cc1n2)c(C)c6C(=O)C5)[C@@H](CCC(=O)NCC(=O)CCC(=O)O)[C@@H]4C)c(C)c3C(C)OCCO (stereo partly drawn),Active,1.35,2.64,Active,Active,Non-Toxic,87.8,67.73,2.75,34.15,4.7,13.2,74.3,Activity [21]: 41.9 mg; Activity [22]: 661 to 669 nm; Activity [23]: Active; Activity [24]: 12.9 mg
Active,Active,Not Active,Active,Active,Active,Not Active,CCCCOC(C)c1c(C)c2cc3nc(c4c5[nH]c(cc6nc(cc1[nH]2)C(C)=C6CC)c(C)c5C(=O)C4)[C@@H](CCC(=O)NCC(=O)CCC(=O)O)[C@@H]3C (stereo partly drawn),Active,1.56,3.13,Active,Active,Non-Toxic,89.8,83.88,2.3,30.69,4.78,13.1,75.2,Activity [21]: 43.6 mg; Activity [22]: 661 to 669 nm; Activity [23]: Active; Activity [24]: 13.5 mg
